Data reported in ChEMBL document CHEMBL1158076, “Bioactive guaianolides from siyekucai (Ixeris chinensis)” (J Nat Prod, 2006).
Where a name gives a salt, the structure may show the parent alone. Calls of active or inactive are those of the source. The calls are words filed in the database; no cut-off is given here.

Key:
WI-38 = test: Cytotoxicity against human WI38 cells; format: functional, cell-based
A549 [1] = test: Inhibition of ICAM1 induction in human A549 cells pretreated for 1 hr in presence of IL1alpha for 6 hrs; format: functional, cell-based
A549 [2] = test: Inhibition of ICAM1 induction in human A549 cells pretreated for 1 hr in presence of TNFalpha for 6 hrs; format: functional, cell-based
A549 [3] = test: Cytotoxicity against human A549 cells after 24 hrs by MTT method; format: cell-based; settings: A549, 24 h
In short: (§1)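 A549 cells were exposed to serial dilutions for 24 h and viability was read by MTT, in triplicate cultures. Viability (%) = (experimental − background absorbance)/(control − background absorbance) × 100, and IC50 was derived from it.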

WI-38 VA13 = test: Cytotoxicity against human VA13 cells; format: functional, cell-based
[4] = Cytotoxicity against human Hep G2 cells; format: functional, cell-based; settings: HepG2
A549 [5] = test: Inhibition of ICAM1 induction in human A549 cells in presence of IL1alpha; format: functional, cell-based
A549 [6] = test: Inhibition of ICAM1 induction in human A549 cells <100 uM pretreated for 1 hr at in presence of IL1alpha for 6 hrs; format: functional, cell-based
A549 [7] = test: Inhibition of ICAM1 induction in human A549 cells at <100 uM pretreated for 1 hr in presence of TNFalpha for 6 hrs; format: functional, cell-based
A549 [8] = test: Cytotoxicity against human A549 cells at <100 uM after 24 hrs by MTT method; format: cell-based; settings: a549, 24 h; in short: as §1

IC50 (A549 [1]) [µM]	IC50 (A549 [2]) [µM]	IC50 (A549 [5]) [µM]	SMILES	IC50 (WI-38) [µM]	IC50 (A549 [3]) [µM]	IC50 (WI-38 VA13) [µM]	IC50 [4] [µM]	Activity (A549 [6])	Activity (A549 [7])	Activity (A549 [8])
			CC(=O)O[C@H]1C(=O)[C@@]2(C)[C@H]([C@H](OC(=O)c3ccccc3)[C@]3(O)C[C@H](OC(=O)[C@H](O)[C@@H](NC(=O)c4ccccc4)c4ccccc4)C(C)=C1C3(C)C)[C@]1(OC(C)=O)CO[C@@H]1C[C@@H]2O [PACLITAXEL]	0.04						
16.1	20.1		C=C1C(=O)O[C@@H]2[C@H]3C(CO)=CC(=O)C3=C(C)CC[C@@H]12	2.7	> 100	8.5	25			
			COc1cccc2c1C(=O)c1c(O)c3c(c(O)c1C2=O)C[C@@](O)(C(=O)CO)C[C@@H]3O[C@H]1C[C@H](N)[C@H](O)[C@H](C)O1 [DOXORUBICIN HYDROCHLORIDE]	0.7		0.4				
		20.9	C=C1C(=O)O[C@@H]2C3=C(C)C(=O)C[C@H]3[C@](C)(O)CC[C@@H]12	24	> 100	22	23			
> 100	> 100		C=C1[C@@H]2[C@H]3OC(=O)C(=C)[C@@H]3CC[C@@](C)(O)[C@@H]2C[C@@H]1O[C@@H]1O[C@H](COC(=O)Cc2ccc(O)cc2)[C@@H](O)[C@H](O)[C@H]1OC(=O)Cc1ccc(O)cc1 [CHINENSIOLIDE E]	23	> 100	0.72	140	inactive	inactive	Non-toxic
			C[C@@H]1C(=O)O[C@H]2[C@H]1CC[C@@](C)(O)[C@@H]1CC(=O)[C@@H](C)[C@H]21	32		160	230			
> 100	> 100		CC1=C2[C@H]3OC(=O)[C@@H](C)[C@@H]3CC[C@@](C)(O)[C@@H]2CC1=O	25	> 100	130	230	inactive	inactive	Non-toxic
10.9	11.4		C=C1C(=O)C[C@@H]2[C@H]1[C@H]1OC(=O)C(=C)[C@@H]1CC[C@@]2(C)O		64.9					
> 100	> 100		C=C1C(=O)O[C@@H]2[C@H]3C(=C)[C@@H](O[C@@H]4O[C@H](COC(=O)Cc5ccc(O)cc5)[C@@H](O)[C@H](O)[C@H]4O)C[C@H]3C(=C)C[C@@H](OC(=O)Cc3ccc(O)cc3)[C@@H]12 [IXEROCHINOSIDE]		> 100			inactive	inactive	Non-toxic
16.4	16.8		C=C1C(=O)O[C@@H]2[C@H]3[C@H](C)C(=O)C[C@H]3[C@](C)(O)CC[C@@H]12	25	> 100	27	22			
